Assay results reported in ChEMBL document CHEMBL1667769, “Sodium [2'-[(cyclopropanecarbonyl-ethyl-amino)-methyl]-4'-(6-ethoxy-pyridin-3-yl)-6-methoxy-biphenyl-3-yl]-acetate (AM432): a potent, selective prostaglandin D2 receptor antagonist” (Bioorg Med Chem Lett, 2011).
Values belong to the compound of their own block, whether it stands above or below them. The source made the active and inactive calls. No cut-off for these calls is given here.

Experiments:
[1] = molecular target: T1, Prostaglandin D2 receptor 2 (Homo sapiens, UniProt Q9Y5Y4); experiment: Displacement of [3H]PGD2 from human CRTh2 receptor expressed in 293 cells by liquid scintillation counting; format: cell-based, HEK293
T1 sequence (Q9Y5Y4 whole entry): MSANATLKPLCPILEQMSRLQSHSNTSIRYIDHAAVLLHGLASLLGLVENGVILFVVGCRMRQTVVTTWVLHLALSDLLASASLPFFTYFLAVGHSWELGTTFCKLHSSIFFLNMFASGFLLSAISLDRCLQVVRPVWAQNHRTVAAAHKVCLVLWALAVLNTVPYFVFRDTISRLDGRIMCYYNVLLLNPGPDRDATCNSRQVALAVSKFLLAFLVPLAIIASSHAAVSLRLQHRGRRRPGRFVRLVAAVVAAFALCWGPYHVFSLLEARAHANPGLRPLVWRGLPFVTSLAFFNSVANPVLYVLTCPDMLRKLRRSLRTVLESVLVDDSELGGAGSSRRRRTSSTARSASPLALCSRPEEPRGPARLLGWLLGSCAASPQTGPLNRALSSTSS
Method in brief: (§1)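 Membranes from 293 cells stably expressing human DP₂ incubated with [³H]-PGD₂ and increasing compound concentrations. Membranes harvested and washed; bound [³H]-PGD₂ counted. IC₅₀ taken as concentration giving 50% inhibition of binding. Run without and with 0.2% human serum albumin. Values averaged from three experiments (five for the lead).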

[2] = molecular target: T1, Prostaglandin D2 receptor 2; experiment: Displacement of [3H]PGD2 from human CRTh2 receptor expressed in 293 cells by liquid scintillation counting in presence of 0.2 % HSA; format: cell-based, HEK293; method in brief: as §1
[3] = molecular target: hERG (KCNH2) (Homo sapiens, UniProt Q12809); experiment: Inhibition of human ERG at 10 uM by patch-clamp analysis
hERG (KCNH2), sequence (Q12809 whole entry): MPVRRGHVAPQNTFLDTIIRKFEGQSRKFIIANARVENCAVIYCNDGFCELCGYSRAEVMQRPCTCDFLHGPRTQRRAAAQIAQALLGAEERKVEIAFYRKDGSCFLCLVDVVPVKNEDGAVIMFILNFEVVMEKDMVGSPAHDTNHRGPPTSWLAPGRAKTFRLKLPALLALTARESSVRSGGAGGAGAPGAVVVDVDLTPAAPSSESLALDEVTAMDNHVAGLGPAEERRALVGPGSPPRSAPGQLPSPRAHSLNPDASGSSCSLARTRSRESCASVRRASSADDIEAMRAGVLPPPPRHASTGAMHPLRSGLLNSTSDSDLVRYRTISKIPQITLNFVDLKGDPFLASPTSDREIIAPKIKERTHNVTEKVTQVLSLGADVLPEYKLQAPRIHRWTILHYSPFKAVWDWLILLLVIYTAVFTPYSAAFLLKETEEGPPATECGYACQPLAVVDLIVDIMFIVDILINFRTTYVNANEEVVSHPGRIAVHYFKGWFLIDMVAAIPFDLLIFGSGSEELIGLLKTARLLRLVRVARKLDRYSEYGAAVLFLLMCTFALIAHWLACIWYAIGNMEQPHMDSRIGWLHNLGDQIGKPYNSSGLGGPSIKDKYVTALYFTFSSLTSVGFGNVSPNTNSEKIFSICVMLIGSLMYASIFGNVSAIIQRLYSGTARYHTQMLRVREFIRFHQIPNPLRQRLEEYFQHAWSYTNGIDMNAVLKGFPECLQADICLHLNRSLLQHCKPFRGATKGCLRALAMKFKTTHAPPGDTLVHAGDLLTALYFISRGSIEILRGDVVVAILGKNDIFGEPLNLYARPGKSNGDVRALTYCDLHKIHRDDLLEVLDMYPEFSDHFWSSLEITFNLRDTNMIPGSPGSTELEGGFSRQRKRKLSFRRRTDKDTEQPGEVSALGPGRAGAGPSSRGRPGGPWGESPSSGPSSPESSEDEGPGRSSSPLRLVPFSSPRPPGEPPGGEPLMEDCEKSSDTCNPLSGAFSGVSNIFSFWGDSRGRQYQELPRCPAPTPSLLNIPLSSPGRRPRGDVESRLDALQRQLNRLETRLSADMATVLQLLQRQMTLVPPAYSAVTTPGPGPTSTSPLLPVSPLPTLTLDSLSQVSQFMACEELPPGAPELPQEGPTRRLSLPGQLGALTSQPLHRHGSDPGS

[4] = molecular target: Cytochrome P450 3A4 (Homo sapiens, UniProt P08684); experiment: Inhibition of human CYP3A4; format: ADME
[5] = molecular target: Cytochrome P450 2C9 (Homo sapiens, UniProt P11712); experiment: Inhibition of human CYP2C9; format: ADME
Cytochrome P450 2C9, sequence (P11712 whole entry): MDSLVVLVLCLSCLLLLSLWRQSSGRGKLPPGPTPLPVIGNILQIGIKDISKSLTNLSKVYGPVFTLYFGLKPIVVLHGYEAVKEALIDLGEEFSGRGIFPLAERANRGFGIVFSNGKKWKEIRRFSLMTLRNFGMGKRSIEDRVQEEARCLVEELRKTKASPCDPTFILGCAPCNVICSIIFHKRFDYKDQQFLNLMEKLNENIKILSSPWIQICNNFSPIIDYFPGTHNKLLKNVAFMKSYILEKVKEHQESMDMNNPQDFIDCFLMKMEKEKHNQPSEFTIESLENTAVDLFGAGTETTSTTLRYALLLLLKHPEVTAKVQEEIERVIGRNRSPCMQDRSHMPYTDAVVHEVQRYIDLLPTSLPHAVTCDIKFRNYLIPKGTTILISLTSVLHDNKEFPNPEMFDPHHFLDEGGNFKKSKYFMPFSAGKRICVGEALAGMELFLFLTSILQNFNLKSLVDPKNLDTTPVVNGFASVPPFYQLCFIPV

[6] = molecular target: Cytochrome P450 2C19 (Homo sapiens, UniProt P33261); experiment: Inhibition of human CYP2C19; format: ADME
Cytochrome P450 2C19, sequence (P33261 whole entry): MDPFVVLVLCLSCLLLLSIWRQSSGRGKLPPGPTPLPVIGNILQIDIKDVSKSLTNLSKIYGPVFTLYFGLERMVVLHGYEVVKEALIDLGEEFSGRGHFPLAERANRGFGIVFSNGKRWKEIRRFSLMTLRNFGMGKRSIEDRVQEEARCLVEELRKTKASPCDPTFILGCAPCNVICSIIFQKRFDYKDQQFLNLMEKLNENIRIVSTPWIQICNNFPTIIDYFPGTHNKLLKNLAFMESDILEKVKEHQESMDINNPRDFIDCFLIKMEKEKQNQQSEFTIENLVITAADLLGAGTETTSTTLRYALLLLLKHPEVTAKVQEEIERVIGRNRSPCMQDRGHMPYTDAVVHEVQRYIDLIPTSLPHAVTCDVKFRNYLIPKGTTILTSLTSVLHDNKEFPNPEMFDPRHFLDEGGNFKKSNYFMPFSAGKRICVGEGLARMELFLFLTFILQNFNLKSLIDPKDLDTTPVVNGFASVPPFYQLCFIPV

[7] = molecular target: Cytochrome P450 2D6 (Homo sapiens, UniProt P10635); experiment: Inhibition of human CYP2D6; format: ADME
Cytochrome P450 2D6, sequence (P10635 whole entry): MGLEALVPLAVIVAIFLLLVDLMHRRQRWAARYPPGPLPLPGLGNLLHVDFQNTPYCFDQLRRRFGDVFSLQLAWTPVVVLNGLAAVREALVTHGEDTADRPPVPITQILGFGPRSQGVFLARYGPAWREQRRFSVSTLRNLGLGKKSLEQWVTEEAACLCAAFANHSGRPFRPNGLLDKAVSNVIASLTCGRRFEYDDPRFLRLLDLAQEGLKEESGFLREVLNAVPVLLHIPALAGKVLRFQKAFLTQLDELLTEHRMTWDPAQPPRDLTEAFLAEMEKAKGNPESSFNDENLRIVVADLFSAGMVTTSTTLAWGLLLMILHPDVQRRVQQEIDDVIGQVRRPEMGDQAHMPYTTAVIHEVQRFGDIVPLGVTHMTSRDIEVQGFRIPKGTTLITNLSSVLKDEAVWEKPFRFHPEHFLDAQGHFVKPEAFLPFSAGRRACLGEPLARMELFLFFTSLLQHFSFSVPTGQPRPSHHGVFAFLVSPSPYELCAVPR

[8] = molecular target: T2, Cytochrome P450 1A2 (Homo sapiens, UniProt P05177); experiment: Inhibition of human CYP1A2; format: ADME
T2 sequence (P05177 whole entry): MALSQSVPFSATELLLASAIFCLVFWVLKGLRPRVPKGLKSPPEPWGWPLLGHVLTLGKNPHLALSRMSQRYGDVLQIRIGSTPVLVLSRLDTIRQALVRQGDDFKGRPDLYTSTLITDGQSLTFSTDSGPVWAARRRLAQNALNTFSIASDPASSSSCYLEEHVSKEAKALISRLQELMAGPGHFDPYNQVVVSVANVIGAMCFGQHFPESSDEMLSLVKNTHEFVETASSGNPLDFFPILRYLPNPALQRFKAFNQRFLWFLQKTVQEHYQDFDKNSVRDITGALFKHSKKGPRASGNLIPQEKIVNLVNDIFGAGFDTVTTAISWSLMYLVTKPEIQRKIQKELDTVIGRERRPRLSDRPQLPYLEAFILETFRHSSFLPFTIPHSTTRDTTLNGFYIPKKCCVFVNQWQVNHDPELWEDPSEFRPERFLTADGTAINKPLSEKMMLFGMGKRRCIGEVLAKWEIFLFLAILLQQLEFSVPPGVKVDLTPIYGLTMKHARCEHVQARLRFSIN

[9] = molecular target: Prostaglandin G/H synthase 1 (Homo sapiens, UniProt P23219); experiment: Inhibition of COX-1
Prostaglandin G/H synthase 1, sequence (P23219 whole entry): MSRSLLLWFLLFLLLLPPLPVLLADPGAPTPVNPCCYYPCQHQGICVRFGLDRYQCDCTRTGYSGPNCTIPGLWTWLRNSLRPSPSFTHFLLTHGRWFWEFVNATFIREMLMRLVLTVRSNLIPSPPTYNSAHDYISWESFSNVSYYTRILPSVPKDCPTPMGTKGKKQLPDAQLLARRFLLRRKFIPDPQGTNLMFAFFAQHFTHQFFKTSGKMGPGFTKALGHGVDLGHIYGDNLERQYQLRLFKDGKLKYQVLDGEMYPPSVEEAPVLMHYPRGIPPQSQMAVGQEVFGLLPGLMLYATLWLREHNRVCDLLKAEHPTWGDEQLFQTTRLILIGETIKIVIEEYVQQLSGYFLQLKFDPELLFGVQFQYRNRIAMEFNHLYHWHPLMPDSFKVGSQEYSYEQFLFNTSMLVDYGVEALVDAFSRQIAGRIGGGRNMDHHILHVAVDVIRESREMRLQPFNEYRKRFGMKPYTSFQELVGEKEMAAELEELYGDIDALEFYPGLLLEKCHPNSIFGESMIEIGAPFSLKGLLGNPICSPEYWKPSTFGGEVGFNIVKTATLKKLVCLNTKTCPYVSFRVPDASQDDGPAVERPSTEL

[10] = molecular target: T3, Prostaglandin G/H synthase 2 (Homo sapiens, UniProt P35354); experiment: Inhibition of COX-2
T3 sequence (P35354 whole entry): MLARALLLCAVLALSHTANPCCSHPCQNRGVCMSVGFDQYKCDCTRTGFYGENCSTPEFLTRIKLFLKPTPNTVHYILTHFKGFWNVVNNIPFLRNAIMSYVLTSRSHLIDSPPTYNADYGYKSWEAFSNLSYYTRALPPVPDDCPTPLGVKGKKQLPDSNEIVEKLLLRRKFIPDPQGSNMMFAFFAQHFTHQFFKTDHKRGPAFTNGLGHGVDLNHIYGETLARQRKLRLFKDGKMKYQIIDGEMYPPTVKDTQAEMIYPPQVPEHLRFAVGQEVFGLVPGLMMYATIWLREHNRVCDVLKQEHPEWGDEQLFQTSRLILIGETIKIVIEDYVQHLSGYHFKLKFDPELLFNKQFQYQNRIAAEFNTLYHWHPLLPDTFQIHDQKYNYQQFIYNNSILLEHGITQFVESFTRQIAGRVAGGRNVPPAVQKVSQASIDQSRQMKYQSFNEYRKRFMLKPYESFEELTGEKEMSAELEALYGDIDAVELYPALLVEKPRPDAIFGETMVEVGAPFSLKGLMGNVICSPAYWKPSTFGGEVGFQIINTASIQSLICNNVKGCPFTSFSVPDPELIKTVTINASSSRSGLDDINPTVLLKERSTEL

[11] = molecular target: T4, Peroxisome proliferator-activated receptor alpha (Homo sapiens, UniProt Q07869); experiment: Inhibition of PPAR alpha
T4 sequence (Q07869 whole entry): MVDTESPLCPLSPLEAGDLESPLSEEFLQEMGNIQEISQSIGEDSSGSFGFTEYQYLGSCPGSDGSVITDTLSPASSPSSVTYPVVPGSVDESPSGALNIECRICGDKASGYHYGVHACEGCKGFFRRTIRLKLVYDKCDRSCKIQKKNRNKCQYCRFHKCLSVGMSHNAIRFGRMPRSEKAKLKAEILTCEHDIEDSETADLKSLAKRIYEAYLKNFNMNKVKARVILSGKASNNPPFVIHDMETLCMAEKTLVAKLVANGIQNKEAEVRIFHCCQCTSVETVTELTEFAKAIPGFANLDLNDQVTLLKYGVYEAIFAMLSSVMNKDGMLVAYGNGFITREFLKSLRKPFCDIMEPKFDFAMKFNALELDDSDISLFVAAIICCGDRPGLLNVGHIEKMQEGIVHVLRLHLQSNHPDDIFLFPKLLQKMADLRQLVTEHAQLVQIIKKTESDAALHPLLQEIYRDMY

[12] = molecular target: Peroxisome proliferator-activated receptor delta (Homo sapiens, UniProt Q03181); experiment: Inhibition of PPAR beta
Peroxisome proliferator-activated receptor delta, sequence (Q03181 whole entry, looked up): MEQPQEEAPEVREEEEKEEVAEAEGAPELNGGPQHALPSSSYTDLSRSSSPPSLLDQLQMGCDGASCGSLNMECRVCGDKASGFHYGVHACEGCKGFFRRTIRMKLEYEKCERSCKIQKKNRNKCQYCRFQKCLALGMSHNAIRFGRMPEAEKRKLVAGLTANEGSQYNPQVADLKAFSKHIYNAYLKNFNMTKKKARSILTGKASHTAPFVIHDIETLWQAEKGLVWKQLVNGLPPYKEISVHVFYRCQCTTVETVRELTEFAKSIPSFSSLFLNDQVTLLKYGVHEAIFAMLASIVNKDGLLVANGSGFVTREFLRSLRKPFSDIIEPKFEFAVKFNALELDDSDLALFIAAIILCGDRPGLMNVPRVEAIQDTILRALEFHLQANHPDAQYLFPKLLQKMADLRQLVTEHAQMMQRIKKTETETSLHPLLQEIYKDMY

[13] = molecular target: Peroxisome proliferator-activated receptor gamma (Homo sapiens, UniProt P37231); experiment: Inhibition of PPAR gamma
Peroxisome proliferator-activated receptor gamma, sequence (P37231 whole entry, looked up): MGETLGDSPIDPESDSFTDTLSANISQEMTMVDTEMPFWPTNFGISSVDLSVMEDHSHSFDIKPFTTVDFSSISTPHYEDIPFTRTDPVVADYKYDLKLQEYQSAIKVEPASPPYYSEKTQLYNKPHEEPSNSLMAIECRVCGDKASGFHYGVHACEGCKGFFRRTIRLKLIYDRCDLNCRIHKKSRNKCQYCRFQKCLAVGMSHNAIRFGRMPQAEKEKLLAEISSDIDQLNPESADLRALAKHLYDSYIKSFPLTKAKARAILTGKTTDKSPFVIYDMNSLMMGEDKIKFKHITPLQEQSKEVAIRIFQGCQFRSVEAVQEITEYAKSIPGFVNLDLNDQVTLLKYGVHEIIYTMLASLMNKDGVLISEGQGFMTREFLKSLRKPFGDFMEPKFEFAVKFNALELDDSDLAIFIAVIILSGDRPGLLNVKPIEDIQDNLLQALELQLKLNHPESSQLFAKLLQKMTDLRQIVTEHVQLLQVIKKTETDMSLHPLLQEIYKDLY

[14] = molecular target: T5, Prostaglandin D2 receptor (Homo sapiens, UniProt Q13258); experiment: Displacement of [3H]PGD2 from DP1 in human platelet membrane; format: cell membranes
T5 sequence (Q13258 whole entry): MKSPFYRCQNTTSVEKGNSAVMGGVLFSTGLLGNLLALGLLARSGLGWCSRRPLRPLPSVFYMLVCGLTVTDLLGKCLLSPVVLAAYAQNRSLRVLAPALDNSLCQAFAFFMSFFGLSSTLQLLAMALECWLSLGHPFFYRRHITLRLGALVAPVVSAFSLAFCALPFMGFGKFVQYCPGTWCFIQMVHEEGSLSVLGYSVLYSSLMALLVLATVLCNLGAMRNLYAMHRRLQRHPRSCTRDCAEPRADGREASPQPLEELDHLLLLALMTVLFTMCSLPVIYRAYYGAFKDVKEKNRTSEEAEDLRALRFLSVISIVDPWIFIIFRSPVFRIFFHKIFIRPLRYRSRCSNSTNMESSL
Method in brief: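 Human DP₁ binding using ³H-PGD₂ and human platelet membranes.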

[15] = molecular target: T6, Thromboxane A2 receptor (Homo sapiens, UniProt P21731); experiment: Displacement of [3H]SQ-29548 from TP receptor in human platelet membrane; format: cell membranes
T6 sequence (P21731 whole entry): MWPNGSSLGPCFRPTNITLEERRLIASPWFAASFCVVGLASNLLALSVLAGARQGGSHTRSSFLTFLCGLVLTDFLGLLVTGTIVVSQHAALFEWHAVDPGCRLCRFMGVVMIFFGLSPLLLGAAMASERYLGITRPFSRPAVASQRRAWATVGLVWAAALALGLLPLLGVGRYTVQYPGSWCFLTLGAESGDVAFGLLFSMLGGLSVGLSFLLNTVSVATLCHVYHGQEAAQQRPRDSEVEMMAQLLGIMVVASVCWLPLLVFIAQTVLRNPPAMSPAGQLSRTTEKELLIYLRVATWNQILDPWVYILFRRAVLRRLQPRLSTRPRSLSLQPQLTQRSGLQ
Method in brief: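 Human TP binding using human platelet membranes and ³H-SQ-29548.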

[16] = molecular target: Prostacyclin receptor (Homo sapiens, UniProt P43119); experiment: Displacement of [3H]iloprost from IP receptor in human 293 cell membrane; format: cell membranes
Prostacyclin receptor, sequence (P43119 whole entry): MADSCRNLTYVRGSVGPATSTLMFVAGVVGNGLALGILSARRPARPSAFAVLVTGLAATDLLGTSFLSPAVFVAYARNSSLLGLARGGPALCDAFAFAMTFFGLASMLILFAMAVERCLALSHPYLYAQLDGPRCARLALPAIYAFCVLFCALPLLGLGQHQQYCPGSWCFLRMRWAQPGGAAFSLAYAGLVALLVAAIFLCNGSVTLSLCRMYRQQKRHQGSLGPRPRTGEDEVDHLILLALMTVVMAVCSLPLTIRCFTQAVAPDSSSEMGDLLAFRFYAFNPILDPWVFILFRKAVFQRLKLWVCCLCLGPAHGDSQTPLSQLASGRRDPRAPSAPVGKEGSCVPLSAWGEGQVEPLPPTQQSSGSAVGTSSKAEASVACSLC
Method in brief: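 Human IP binding using hIP/293 membranes and ³H-iloprost.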

[17] = tested on: Mus musculus; experiment: Antiallergic activity in BALB/c mouse assessed as reduction in ovalbumin-induced increase in nasal rubs at 10 mg/kg, po administered 21 to 25 days after ovalbumin challenge followed by intranasal ovalbumin challenge measured for 8 mins of post dose; format: functional, organism-based; set-up: dose 10 mg/kg
[18] = tested on: Mus musculus; experiment: Antiallergic activity in BALB/c mouse assessed as reduction in ovalbumin-induced increase in nasal sneezes at 10 mg/kg, po administered 21 to 25 days after ovalbumin challenge followed by intranasal ovalbumin challenge measured for 8 mins of post dose; format: functional, organism-based; set-up: dose 10 mg/kg
[19] = tested on: Mus musculus; experiment: Antiinflammatory activity against cigarette smoke-induced lung inflammation in BALB/c mouse assessed as reduction in bronchoalveolar lavage fluid neutrophils at 50 mg/kg, po for 2 days; format: functional, organism-based; set-up: dose 50 mg/kg
Method in brief: (§2)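 Mice exposed to cigarette smoke. Oral dosing at 10 or 50 mg/kg, or 0.5% methylcellulose vehicle, on days −1 through 2. On day 3, euthanized by isoflurane inhalation, then bronchoalveolar lavage with differential counts of neutrophils, lymphocytes and macrophages.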

[20] = tested on: Mus musculus; experiment: Antiinflammatory activity against cigarette smoke-induced lung inflammation in BALB/c mouse assessed as reduction in bronchoalveolar lavage fluid lymphocytes at 50 mg/kg, po for 2 days; format: functional, organism-based; set-up: dose 50 mg/kg; method in brief: as §2
[21] = tested on: Mus musculus; experiment: Antiinflammatory activity against cigarette smoke-induced lung inflammation in BALB/c mouse assessed as reduction in bronchoalveolar lavage fluid macrophages at 50 mg/kg, po for 2 days; format: functional, organism-based; set-up: dose 50 mg/kg; method in brief: as §2
[22] = tested on: Mus musculus; experiment: Antiinflammatory activity against cigarette smoke-induced lung inflammation in BALB/c mouse assessed as reduction in bronchoalveolar lavage fluid neutrophils at 10 mg/kg, po for 2 days; format: functional, organism-based; set-up: dose 10 mg/kg; method in brief: as §2
[23] = tested on: Mus musculus; experiment: Antiinflammatory activity against cigarette smoke-induced lung inflammation in BALB/c mouse assessed as reduction in bronchoalveolar lavage fluid lymphocytes at 10 mg/kg, po for 2 days; format: functional, organism-based; set-up: dose 10 mg/kg; method in brief: as §2
[24] = tested on: Mus musculus; experiment: Antiinflammatory activity against cigarette smoke-induced lung inflammation in BALB/c mouse assessed as reduction in bronchoalveolar lavage fluid macrophages at 10 mg/kg, po for 2 days; format: functional, organism-based; set-up: dose 10 mg/kg; method in brief: as §2
[25] = tested on: Canis familiaris; experiment: AUC in dog at 2.5 mg/kg, po or 2 mg/kg, iv; conditions: in vivo
[26] = Cmax in dog at 2.5 mg/kg, po or 2 mg/kg, iv; conditions: in vivo
[27] = Half life in dog at 2.5 mg/kg, po or 2 mg/kg, iv; conditions: in vivo
[28] = Clearance in dog at 2.5 mg/kg, po or 2 mg/kg, iv; conditions: in vivo

IC50 [1]: 27 nM
IC50 [2]: 37 nM
Compound: CCN(Cc1cc(-c2cnn(C)c2)ccc1-c1cc(CC(=O)O)ccc1OC)C(=O)C1CC1

IC50 [1]: 7 nM
IC50 [2]: 52 nM
Compound: CCN(Cc1cc(-c2cnc3ccccc3c2)ccc1-c1cc(CC(=O)O)ccc1OC)C(=O)C1CC1

IC50 [1]: 6 nM
IC50 [2]: 31 nM
IC50 [4]: > 50000 nM
IC50 [5]: > 50000 nM
IC50 [6]: > 50000 nM
IC50 [7]: > 50000 nM
IC50 [8]: > 50000 nM
IC50 [9]: > 100000 nM
IC50 [10]: > 100000 nM
IC50 [11]: > 250000 nM
IC50 [12]: > 250000 nM
IC50 [13]: > 250000 nM
IC50 [14]: 26700 nM
IC50 [15]: > 100000 nM
IC50 [16]: > 100000 nM
AUC [25]: 87 µg/mL
Cmax [26]: 30 µM
half-life [27]: 6 h
clearance [28]: 0.5 mL/min/kg
Compound: CCOc1ccc(-c2ccc(-c3cc(CC(=O)[O-])ccc3OC)c(CN(CC)C(=O)C3CC3)c2)cn1.[Na+]
inhibition at 10 µM [3]: 11%
Activity [17]: Active
Activity [18]: Active
Activity [19]: Active
Activity [20]: Active
Activity [21]: Active
Activity [22]: Active
Activity [23]: inactive
Activity [24]: inactive

IC50 [1]: 7 nM
IC50 [2]: 60 nM
Compound: CCN(Cc1cc(NC(C)=O)ccc1-c1cc(CC(=O)O)ccc1OC)C(=O)OCc1ccccc1

IC50 [1]: 27 nM
IC50 [2]: 107 nM
Compound: CCN(Cc1cc(-c2ncc(OC)cn2)ccc1-c1cc(CC(=O)O)ccc1OC)C(=O)C1CC1

IC50 [1]: 12 nM
IC50 [2]: 24 nM
Compound: CCN(Cc1cc(C(C)(C)O)ccc1-c1cc(CC(=O)O)ccc1OC)C(=O)OCc1ccccc1
